Assay results published in ChEMBL document CHEMBL1144520, “Synthesis of 5-deazaflavin derivatives and their activation of p53 in cells” (2007).
Active and inactive are the calls of the source. The rule behind the calls is not given here.

Tests used:
RKO [1] = assay: Stabilization of p53 level in RKO cells; assay type: functional, cell-based; settings: Homo sapiens
RPE = assay: Induction of p21WAF1/CIP1 level in RPE cells; assay type: functional, cell-based; settings: Homo sapiens
In short: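 Primary human retinal pigment epithelial (RPE) cells were exposed to each compound at 1–20 µM for 24 h. Whole-cell extracts were resolved by SDS 12% polyacrylamide gel electrophoresis and read out by Western blotting.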

RKO [2] = assay: Cell cycle arrest in RKO cells by accumulation at G1 phase; assay type: functional, Homo sapiens
RKO [3] = assay: Induction of apoptosis in RKO cells; assay type: functional, cell-based; settings: Homo sapiens
RKO/E6 = assay: Induction of apoptosis in RKO/E6 cells; assay type: functional, cell-based; settings: Homo sapiens
In short: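 RKO/E6 cells are RKO cells expressing HPV16 E6 protein, which inactivates endogenous p53. They are used to test p53 dependence of the apoptotic response.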

RKO [4] = assay: Cell cycle arrest in RKO cells by accumulation at G2 phase; assay type: functional, cell-based; settings: Homo sapiens
RKO [5] = assay: Cell cycle arrest in RKO cells by accumulation at G2/M phase; assay type: functional, cell-based; settings: Homo sapiens

Cc1ccc(-n2c3nc(=O)[nH]c(=O)c-3cc3c(C(F)(F)F)cccc32)cc1
Activity (RKO [1]): inactive | Activity (RPE): inactive | Activity (RKO [2]): 62% | Activity (RKO [3]): inactive | Activity (RKO/E6): inactive

O=c1nc2n(-c3ccc(Cl)cc3)c3ccc(C(F)(F)F)cc3cc-2c(=O)[nH]1
Activity (RKO [1]): inactive | Activity (RPE): inactive | Activity (RKO [3]): inactive | Activity (RKO/E6): inactive

O=c1nc2n(-c3cccc(Cl)c3)c3ccc([N+](=O)[O-])cc3cc-2c(=O)[nH]1
Activity (RKO [1]): Active | Activity (RPE): Active | Activity (RKO [2]): 75% | Activity (RKO/E6): inactive

O=c1nc2n(-c3ccccc3Cl)c3ccc([N+](=O)[O-])cc3cc-2c(=O)[nH]1
Activity (RKO [1]): Active | Activity (RPE): Active | Activity (RKO [4]): Active | Activity (RKO [5]): Active | Activity (RKO/E6): Active

O=c1nc2n(-c3ccccc3Cl)c3cccc(Cl)c3cc-2c(=O)[nH]1
Activity (RKO [1]): Active | Activity (RKO [4]): Active | Activity (RKO [5]): Active | Activity (RKO/E6): Active

O=c1nc2n(-c3ccc(Cl)cc3)c3cccc(Cl)c3cc-2c(=O)[nH]1
Activity (RKO [1]): Active | Activity (RPE): Active | Activity (RKO [2]; Homo sapiens): Active | Activity (RKO/E6): inactive

Cc1ccc(-n2c3nc(=O)[nH]c(=O)c-3cc3c(Cl)cccc32)cc1
Activity (RKO [1]): Active | Activity (RPE): Active | Activity (RKO [2]): 73% | Activity (RKO/E6): inactive
